Measurements as given in ChEMBL document CHEMBL5042517, “Discovery, X-ray Crystallography, and Anti-inflammatory Activity of Bromodomain-containing Protein 4 (BRD4) BD1 Inhibitors Targeting a Distinct New Binding Site” (J Med Chem, 2022).
In brackets after ≈: the same amount, converted by molar mass. Activity calls are given as the source filed them. The rule behind the calls is not given here.

Columns and labels:
[1] = AUC (0 to t) in rat at 20 mg/kg, po; format: ADME, organism-based; design: dose 20 mg/kg; settings: in vivo
[2] = Antiinflammatory activity in human SAEC assessed as inhibition of Poly(I:C) induced IL-6 expression pretreated for 24 hrs followed by Poly(I:C) addition for 4 hrs by qRT-PCR analysis; format: functional, cell-based
Method in brief: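 Poly(I:C) 10 μg/mL then added for 4 h. CIG5 or IL-6 mRNA measured by qRT-PCR (ΔΔCt, PPIA normalized). IC50 from a four-parameter fit, mean ± SD of three independent runs.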

[3] = molecular target: T1, Bromodomain-containing protein 4 (Homo sapiens, UniProt O60885); assay: Binding affinity to wild type human BRD4 BD1 (42 to168 residues) expressed in bacterial competent cells assessed as increase in thermal stability by thermal shift assay
[4] = molecular target: T2, Bromodomain-containing protein 2 (Homo sapiens, UniProt P25440); assay: Binding affinity BRD2 BD1 (unknown origin) incubated for 1 hr by TR-FRET assay
T2 sequence (P25440 whole entry): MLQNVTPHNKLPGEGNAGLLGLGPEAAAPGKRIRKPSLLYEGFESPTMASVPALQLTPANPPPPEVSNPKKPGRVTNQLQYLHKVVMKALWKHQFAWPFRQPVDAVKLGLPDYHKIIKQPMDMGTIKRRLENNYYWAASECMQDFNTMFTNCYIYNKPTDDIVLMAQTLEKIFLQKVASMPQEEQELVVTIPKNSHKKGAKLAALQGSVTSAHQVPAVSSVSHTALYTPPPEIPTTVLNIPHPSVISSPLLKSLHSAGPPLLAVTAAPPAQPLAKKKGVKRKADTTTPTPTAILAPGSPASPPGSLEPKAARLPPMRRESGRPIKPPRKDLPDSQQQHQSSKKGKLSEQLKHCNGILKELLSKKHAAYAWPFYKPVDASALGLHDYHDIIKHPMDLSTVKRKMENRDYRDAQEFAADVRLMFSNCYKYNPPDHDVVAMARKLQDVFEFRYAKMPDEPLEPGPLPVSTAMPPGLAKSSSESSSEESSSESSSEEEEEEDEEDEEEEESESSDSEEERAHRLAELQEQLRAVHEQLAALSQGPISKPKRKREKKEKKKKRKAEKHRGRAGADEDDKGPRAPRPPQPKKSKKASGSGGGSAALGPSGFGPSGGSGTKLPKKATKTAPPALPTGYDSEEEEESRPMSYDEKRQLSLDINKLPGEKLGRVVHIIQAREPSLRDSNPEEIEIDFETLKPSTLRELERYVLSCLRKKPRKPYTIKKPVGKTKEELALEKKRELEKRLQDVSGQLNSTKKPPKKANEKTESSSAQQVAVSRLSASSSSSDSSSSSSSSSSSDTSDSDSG
Method in brief: (§1)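 Commercial TR-FRET kit with recombinant BRD2 bromodomain. Inhibitor at 0.01 nM–100 μM, 1 h at room temperature. Excitation 340 nm; 670/620 nm emission ratio read with 100 μs delay. IC50 from a four-parameter fit, mean of three runs.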

[5] = molecular target: T2, Bromodomain-containing protein 2; assay: Binding affinity BRD2 BD2 (unknown origin) incubated for 1 hr by TR-FRET assay; method in brief: as §1
[6] = molecular target: Bromodomain-containing protein 3 (Homo sapiens, UniProt Q15059); assay: Binding affinity BRD3 BD2 (unknown origin) incubated for 1 hr by TR-FRET assay
Chain of Bromodomain-containing protein 3 (Q15059 whole entry): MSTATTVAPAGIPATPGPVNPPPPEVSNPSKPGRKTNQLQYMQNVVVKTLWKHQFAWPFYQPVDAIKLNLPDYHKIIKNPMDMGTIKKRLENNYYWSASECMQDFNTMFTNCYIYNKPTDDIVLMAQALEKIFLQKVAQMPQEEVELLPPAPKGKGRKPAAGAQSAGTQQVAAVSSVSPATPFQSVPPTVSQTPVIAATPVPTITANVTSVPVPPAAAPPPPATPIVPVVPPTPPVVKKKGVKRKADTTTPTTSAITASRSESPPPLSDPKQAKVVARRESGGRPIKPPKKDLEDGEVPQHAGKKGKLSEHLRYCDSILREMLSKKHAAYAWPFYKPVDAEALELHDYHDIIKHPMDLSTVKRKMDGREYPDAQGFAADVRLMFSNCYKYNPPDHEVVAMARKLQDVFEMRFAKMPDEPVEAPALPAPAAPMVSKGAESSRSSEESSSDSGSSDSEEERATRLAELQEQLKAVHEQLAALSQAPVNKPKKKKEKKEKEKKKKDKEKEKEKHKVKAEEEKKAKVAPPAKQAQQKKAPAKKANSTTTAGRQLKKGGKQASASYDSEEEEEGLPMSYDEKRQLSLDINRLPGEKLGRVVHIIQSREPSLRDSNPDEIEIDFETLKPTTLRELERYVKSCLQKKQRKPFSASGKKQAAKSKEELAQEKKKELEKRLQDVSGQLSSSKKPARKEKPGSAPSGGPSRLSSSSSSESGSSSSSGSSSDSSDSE

[7] = molecular target: T3, Bromodomain testis-specific protein (Homo sapiens, UniProt Q58F21); assay: Binding affinity BRDT BD1 (unknown origin) incubated for 1 hr by TR-FRET assay
[8] = molecular target: T3, Bromodomain testis-specific protein; assay: Binding affinity BRDT BD2 (unknown origin) incubated for 1 hr by TR-FRET assay
CREB-binding protein = CREB-binding protein (Homo sapiens, UniProt Q92793); assay: Binding affinity CBP (unknown origin) incubated for 1 hr by TR-FRET assay
Chain of CREB-binding protein (Q92793 whole entry): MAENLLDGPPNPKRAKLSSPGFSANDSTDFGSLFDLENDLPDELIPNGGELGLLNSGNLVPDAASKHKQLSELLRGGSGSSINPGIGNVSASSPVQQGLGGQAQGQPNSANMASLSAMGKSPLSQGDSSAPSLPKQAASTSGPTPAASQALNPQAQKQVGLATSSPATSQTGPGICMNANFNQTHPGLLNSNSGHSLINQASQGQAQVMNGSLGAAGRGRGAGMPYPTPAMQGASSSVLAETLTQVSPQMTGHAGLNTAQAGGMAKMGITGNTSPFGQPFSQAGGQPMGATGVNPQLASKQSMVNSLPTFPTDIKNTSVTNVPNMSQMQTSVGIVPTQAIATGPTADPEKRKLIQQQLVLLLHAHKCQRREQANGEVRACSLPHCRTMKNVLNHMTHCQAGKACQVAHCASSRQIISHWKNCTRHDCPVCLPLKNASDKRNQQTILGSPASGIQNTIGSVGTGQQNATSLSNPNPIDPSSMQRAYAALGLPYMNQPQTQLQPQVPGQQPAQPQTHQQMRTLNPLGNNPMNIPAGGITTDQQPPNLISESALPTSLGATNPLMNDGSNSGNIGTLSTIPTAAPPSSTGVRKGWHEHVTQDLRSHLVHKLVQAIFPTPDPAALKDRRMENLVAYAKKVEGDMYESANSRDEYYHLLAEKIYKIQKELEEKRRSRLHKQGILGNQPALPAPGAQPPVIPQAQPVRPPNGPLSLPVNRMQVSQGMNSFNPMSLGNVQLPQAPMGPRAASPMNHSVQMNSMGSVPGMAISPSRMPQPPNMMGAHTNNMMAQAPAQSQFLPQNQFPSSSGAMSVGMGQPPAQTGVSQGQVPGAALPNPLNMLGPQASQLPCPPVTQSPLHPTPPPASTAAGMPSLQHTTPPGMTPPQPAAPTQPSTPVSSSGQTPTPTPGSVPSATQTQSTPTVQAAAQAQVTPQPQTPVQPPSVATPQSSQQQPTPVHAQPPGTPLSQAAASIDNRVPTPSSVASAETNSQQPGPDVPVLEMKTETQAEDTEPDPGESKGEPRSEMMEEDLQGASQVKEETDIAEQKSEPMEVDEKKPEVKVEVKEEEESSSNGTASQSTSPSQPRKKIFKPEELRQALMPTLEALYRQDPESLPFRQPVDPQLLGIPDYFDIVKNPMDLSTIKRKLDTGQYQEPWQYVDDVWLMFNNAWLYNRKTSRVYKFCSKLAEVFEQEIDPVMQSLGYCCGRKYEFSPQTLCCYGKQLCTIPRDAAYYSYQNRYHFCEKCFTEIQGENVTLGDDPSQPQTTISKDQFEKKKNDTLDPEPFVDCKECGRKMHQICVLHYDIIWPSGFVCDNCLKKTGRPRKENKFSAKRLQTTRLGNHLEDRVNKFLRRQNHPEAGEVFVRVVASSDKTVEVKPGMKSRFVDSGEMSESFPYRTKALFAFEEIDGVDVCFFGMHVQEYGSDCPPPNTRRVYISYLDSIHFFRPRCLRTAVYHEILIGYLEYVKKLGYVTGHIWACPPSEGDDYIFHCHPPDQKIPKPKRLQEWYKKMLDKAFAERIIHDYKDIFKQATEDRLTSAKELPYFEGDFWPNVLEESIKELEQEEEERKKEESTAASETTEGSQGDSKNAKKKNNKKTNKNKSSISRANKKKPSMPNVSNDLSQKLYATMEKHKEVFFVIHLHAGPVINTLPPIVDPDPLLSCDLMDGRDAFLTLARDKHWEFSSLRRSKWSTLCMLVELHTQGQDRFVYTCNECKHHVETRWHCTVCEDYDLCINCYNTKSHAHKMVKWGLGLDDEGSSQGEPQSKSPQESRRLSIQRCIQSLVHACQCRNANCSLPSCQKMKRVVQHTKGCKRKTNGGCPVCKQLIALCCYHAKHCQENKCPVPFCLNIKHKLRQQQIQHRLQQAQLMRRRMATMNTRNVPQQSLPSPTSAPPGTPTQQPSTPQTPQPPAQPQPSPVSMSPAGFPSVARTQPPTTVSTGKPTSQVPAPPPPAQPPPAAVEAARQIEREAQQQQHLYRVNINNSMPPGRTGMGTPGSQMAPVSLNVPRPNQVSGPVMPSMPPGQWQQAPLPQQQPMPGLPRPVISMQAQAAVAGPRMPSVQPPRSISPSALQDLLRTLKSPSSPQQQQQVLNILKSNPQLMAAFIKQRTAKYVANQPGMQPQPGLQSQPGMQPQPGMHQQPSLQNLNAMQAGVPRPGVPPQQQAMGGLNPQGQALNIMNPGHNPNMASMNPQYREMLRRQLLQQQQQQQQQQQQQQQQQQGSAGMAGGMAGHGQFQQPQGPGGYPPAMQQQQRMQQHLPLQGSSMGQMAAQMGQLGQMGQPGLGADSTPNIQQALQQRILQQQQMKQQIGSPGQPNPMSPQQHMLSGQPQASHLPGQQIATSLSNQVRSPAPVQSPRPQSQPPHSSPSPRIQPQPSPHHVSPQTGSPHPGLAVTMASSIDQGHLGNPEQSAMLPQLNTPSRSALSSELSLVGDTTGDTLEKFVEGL

[9] = Half life in rat at 10 mg/kg, iv; format: ADME, organism-based; settings: in vivo
[10] = Volume of distribution at steady state in rat at 20 mg/kg, po; format: ADME, organism-based; settings: in vivo
[11] = Clearance in rat at 10 mg/kg, iv; format: ADME, organism-based; settings: in vivo
[12] = Aqueous solubility of the compound after 24 hrs by HPLC analysis; format: physicochemical; settings: buffer
Method in brief: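 Compound suspended in water and shaken 24 h at 25 °C, then centrifuged and filtered. Supernatant analyzed by C18 reverse-phase HPLC with one-point calibration against solutions of known concentration.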

Mus musculus [13] = assay: Antiinflammatory activity in C57BL/6 mouse model of poly(I:C)-induced acute airway inflammation assessed as inhibition of neutrophilic inflammation around small sized airways at 10 mg/kg, po administered 1 day prior to poly(I:C) stimulation by H and E staining based analysis; format: functional; design: scale not given: the % may be the effect or the level left
Mus musculus [14] = assay: Antiinflammatory activity in C57BL/6 mouse model of poly(I:C)-induced acute airway inflammation assessed as decrease in IL-6 level in BALF at 10 mg/kg, po administered 1 day prior to poly(I:C) stimulation; format: functional, organism-based
Mus musculus [15] = assay: Antiinflammatory activity in C57BL/6 mouse model of poly(I:C)-induced acute airway inflammation assessed as decrease in MCP-1 level in BALF at 10 mg/kg, po administered 1 day prior to poly(I:C) stimulation; format: functional, organism-based
Mus musculus [16] = assay: Antiinflammatory activity in C57BL/6 mouse model of poly(I:C)-induced acute airway inflammation assessed as decrease in RANTES level in BALF at 10 mg/kg, po administered 1 day prior to poly(I:C) stimulation; format: functional, organism-based
Mus musculus [17] = assay: Antiinflammatory activity in C57BL/6 mouse model of poly(I:C)-induced acute airway inflammation assessed as decrease in IL-6 gene expression in lung tissue at 10 mg/kg, po administered 1 day prior to poly(I:C) stimulation; format: functional, organism-based
Mus musculus [18] = assay: Antiinflammatory activity in C57BL/6 mouse model of poly(I:C)-induced acute airway inflammation assessed as decrease in KC gene expression in lung tissue at 10 mg/kg, po administered 1 day prior to poly(I:C) stimulation; format: functional, organism-based
Mus musculus [19] = assay: Antiinflammatory activity in C57BL/6 mouse model of poly(I:C)-induced acute airway inflammation assessed as decrease in ISG54 gene expression in lung tissue at 10 mg/kg, po administered 1 day prior to poly(I:C) stimulation; format: functional, organism-based
Mus musculus [20] = assay: Antiinflammatory activity in C57BL/6 mouse model of poly(I:C)-induced acute airway inflammation assessed as decrease in H3K122Ac accumulation in lung tissue at 10 mg/kg, po administered 1 day prior to poly(I:C) stimulation by immunofluorescence analysis; format: functional, organism-based
Method in brief: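 Same mouse model: 10 mg/kg po one day before, plus a second dose with intranasal poly(I:C) (300 μg). Lungs collected one day later. H3K122Ac detected by immunofluorescence on paraffin lung sections and quantified as fold change in total fluorescence intensity.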

Mus musculus [21] = assay: Antiinflammatory activity in C57BL/6 mouse model of poly(I:C)-induced acute airway inflammation assessed as decrease in total cells level in BALF at 10 mg/kg, po administered 1 day prior to poly(I:C) stimulation; format: functional, organism-based
[22] = molecular target: T1, Bromodomain-containing protein 4
[23] = molecular target: T1, Bromodomain-containing protein 4; remark: listed apart in the source
[24] = molecular target: T1, Bromodomain-containing protein 4; remark: listed apart in the source
[25] = molecular target: T1, Bromodomain-containing protein 4; remark: listed apart in the source
[26] = molecular target: T1, Bromodomain-containing protein 4; remark: listed apart in the source
[27] = molecular target: T1, Bromodomain-containing protein 4; remark: listed apart in the source
[28] = molecular target: T1, Bromodomain-containing protein 4; remark: listed apart in the source
[29] = molecular target: T1, Bromodomain-containing protein 4; remark: listed apart in the source
[30] = tested on: Bromodomain-containing protein 4 (Homo sapiens), O60885 [E151A]
[31] = tested on: Bromodomain-containing protein 4 (Homo sapiens), O60885 [E151A]; remark: listed apart in the source
[32] = tested on: Bromodomain-containing protein 4 (Homo sapiens), O60885 [E151A]; remark: listed apart in the source
[33] = tested on: Bromodomain-containing protein 4 (Homo sapiens), O60885 [E151A]; remark: listed apart in the source
[34] = tested on: Bromodomain-containing protein 4 (Homo sapiens), O60885 [E151A]; remark: listed apart in the source

AUC(0-t) [1]: 602 ng·h/mL
IC50 [2]: 370 nM
Activity [3]: Dose-Dependent Effect
IC50 [4]: 835 nM
IC50 [5]: 1310 nM
IC50 [6]: 2000 nM
IC50 [7]: 2420 nM
IC50 [8]: 1900 nM
IC50 (CREB-binding protein): > 10000 nM
half-life [9]: 2.5 h
Vdss [10]: 170 L/kg
clearance [11]: 75 mL/min/kg
solubility [12]: 3500 µg/mL (≈ 6.83 mM)
ΔTm [22]: 6.6 °C
ΔTm [23]: 5.8 °C
ΔTm [24]: 0.7 °C
ΔTm [25]: 15.8 °C
ΔTm [26]: 15.5 °C
ΔTm [27]: 13.3 °C
ΔTm [28]: 1.1 °C
ΔTm [29]: 0.7 °C
ΔTm [30]: 0.7 °C
ΔTm [31]: 0.9 °C
ΔTm [32]: 0.7 °C
ΔTm [33]: 0.5 °C
ΔTm [34]: 0.4 °C
Compound: O=C(Nc1ccc(C(F)(F)F)cc1)Nc1ccc(S(=O)(=O)N2CCC[C@H]2CN2CCOCC2)cc1
Activity (Mus musculus [13]): 100%
Activity (Mus musculus [14]): inactive
Activity (Mus musculus [15]): inactive
Activity (Mus musculus [16]): inactive
Activity (Mus musculus [17]): inactive
Activity (Mus musculus [18]): inactive
Activity (Mus musculus [19]): Active
Activity (Mus musculus [20]): Active
Activity (Mus musculus [21]): Active
